Data from article PMC8916014 (Proceedings of the National Academy of Sciences of the …, 2022).

Assays:
[1] = test system: E. coli ATCC25922 with purified LPS from E. coli O111:B4; assay: LPS-mediated antimicrobial block assay; type: cell-based, Escherichia coli; conditions: LPS 25 μg/mL
Outline: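 A virtual-colony count assay gave the fold-change in MBC against E. coli across different concentrations of added purified LPS. Polymyxin B and kanamycin were run as comparators.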

[2] = test system: E. coli ATCC25922 with purified E. coli 70S ribosome; assay: bacterial ribosome-mediated antimicrobial block assay; type: cell-based, Escherichia coli; conditions: 70S ribosome 12.5 nM
Outline: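 MBC fold-change against E. coli with exogenous E. coli 70S ribosome was determined by virtual-colony count assay. Polymyxin B and kanamycin served as comparators. Triplicate experiments were reported as mean ± SD, with one- or two-way ANOVA and Bonferroni correction.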

S. aureus (ATCC 25923) = assay: in vivo efficacy, S. aureus-induced pneumonia; design: species or system C57BL/6 mice; conditions: 2 mg/kg intratracheal
[3] = test system: E. coli ATCC25922 outer membrane; assay: outer membrane permeability assay; type: cell-based, Escherichia coli; conditions: E. coli ATCC25922, 1 h treatment, 0.195–100 μM
Outline: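 E. coli ATCC25922 was treated with test compound for 1 h, then probed with NPN. NPN fluorescence intensity served as the measure of outer-membrane permeability and was normalized to relative fluorescence intensity. Experiments were run in triplicate and reported as mean ± SD.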

[4] = test system: K. pneumoniae (ATCC 13883); assay: in vivo efficacy, K. pneumoniae-induced pneumonia; design: species or system C57BL/6 mice; conditions: 2 mg/kg intratracheal

Row | Compound | fold change in MBC in presence of LPS [1] | fold change in MBC in presence of E. coli 70S ribosome [2] | efficacy in S. aureus-induced pneumonia (S. aureus (ATCC 25923)) | permeability of bacterial OM (NPN fluorescence) [3] | survival rate [4] [%]
1 | NC[C@H]1O[C@H](O[C@H]2[C@H](O)[C@@H](O[C@H]3O[C@H](CO)[C@@H](O)[C@H](N)[C@H]3O)[C@H](N)C[C@@H]2N)[C@H](O)[C@@H](O)[C@@H]1O [kanamycin] | no effect | antagonized |  |  | 
2 | polymyxin B [PMB] | fourfold | failed to affect activity | ineffective | increased the permeability of bacterial OM in a dose-dependent manner | 100
